Results on eight molecules are retold here after ChEMBL document CHEMBL5108089, “Structure-based discovery of potent inhibitors of Axl: design, synthesis, and biological evaluation” (RSC Med Chem, 2022).

The nature of data set [1]: Metabolic stability in human liver microsomes assessed as half-life preincubated for 10 mins followed by NADPH addition and measured upto 60 mins by LC-MS/MS analysis. Conditions: time < 70 min. The class given is ADME, Microsome.
The nature of data set [2]: Metabolic stability in human liver microsomes assessed as intrinsic clearance preincubated for 10 mins followed by NADPH addition and measured upto 60 mins by LC-MS/MS analysis. The class given is ADME, Microsome. To be noted: time < 70 min, read-out: CLH.
Data set [3] can be described thus: Intrinsic clearance in human. The class given is ADME.
A short description of data set [4]: Metabolic stability in rat liver microsomes assessed as half-life preincubated for 10 mins followed by NADPH addition and measured upto 60 mins by LC-MS/MS analysis. Format: ADME, Microsome. To be noted: time < 70 min.
Data set [5] in a line: Metabolic stability in rat liver microsomes assessed as intrinsic clearance preincubated for 10 mins followed by NADPH addition and measured upto 60 mins by LC-MS/MS analysis. Format: ADME, Microsome. To be noted: time < 70 min, read-out: CLH.
A short description of data set [6]: Intrinsic clearance in rat. Format: ADME.
Data set [7] can be described thus: AUC (0 to last) in Sprague-Dawley rat at 5 mg/kg, po measured upto 24 hrs by LC-MS/MS analysis. The class given is ADME, organism-based. To be noted: in vivo. Also on record: dose 5 mg/kg, time < 24 hrs, route po.
Data set [8] can be described thus: Cmax in Sprague-Dawley rat at 5 mg/kg, po measured upto 24 hrs by LC-MS/MS analysis. Format: ADME, organism-based. Also on record: dose 5 mg/kg, time < 24 hrs, route po. Conditions: in vivo.
The nature of data set [9]: Half-life in Sprague-Dawley rat at 5 mg/kg, po measured upto 24 hrs by LC-MS/MS analysis. Format: ADME, organism-based. To be noted: in vivo.
Data set [10] can be described thus: Oral bioavailability in Sprague-Dawley rat at 5 mg/kg measured upto 24 hrs by LC-MS/MS analysis. Format: ADME, organism-based. To be noted: in vivo.
Data set [11] can be described thus: AUC (0 to last) in Sprague-Dawley rat at 1 mg/kg, iv measured upto 24 hrs by LC-MS/MS analysis. The class given is ADME, organism-based. Also on record: dose 1 mg/kg, time < 24 hrs, route iv. To be noted: in vivo.
Data set [12] in a line: Cmax in Sprague-Dawley rat at 1 mg/kg, iv measured upto 24 hrs by LC-MS/MS analysis. Format: ADME, organism-based. Also on record: time < 24 hrs, dose 1 mg/kg, route iv. Conditions: in vivo.
A short description of data set [13]: Clearance in Sprague-Dawley rat at 1 mg/kg, iv measured upto 24 hrs by LC-MS/MS analysis. Conditions: in vivo. The class given is ADME, organism-based.
The nature of data set [14]: Half-life in Sprague-Dawley rat at 1 mg/kg, iv measured upto 24 hrs by LC-MS/MS analysis. Format: ADME, organism-based. To be noted: in vivo.
Data set [15] has as its target T1, Tyrosine-protein kinase receptor UFO (Homo sapiens, UniProt P30530).
T1 sequence (P30530 whole entry): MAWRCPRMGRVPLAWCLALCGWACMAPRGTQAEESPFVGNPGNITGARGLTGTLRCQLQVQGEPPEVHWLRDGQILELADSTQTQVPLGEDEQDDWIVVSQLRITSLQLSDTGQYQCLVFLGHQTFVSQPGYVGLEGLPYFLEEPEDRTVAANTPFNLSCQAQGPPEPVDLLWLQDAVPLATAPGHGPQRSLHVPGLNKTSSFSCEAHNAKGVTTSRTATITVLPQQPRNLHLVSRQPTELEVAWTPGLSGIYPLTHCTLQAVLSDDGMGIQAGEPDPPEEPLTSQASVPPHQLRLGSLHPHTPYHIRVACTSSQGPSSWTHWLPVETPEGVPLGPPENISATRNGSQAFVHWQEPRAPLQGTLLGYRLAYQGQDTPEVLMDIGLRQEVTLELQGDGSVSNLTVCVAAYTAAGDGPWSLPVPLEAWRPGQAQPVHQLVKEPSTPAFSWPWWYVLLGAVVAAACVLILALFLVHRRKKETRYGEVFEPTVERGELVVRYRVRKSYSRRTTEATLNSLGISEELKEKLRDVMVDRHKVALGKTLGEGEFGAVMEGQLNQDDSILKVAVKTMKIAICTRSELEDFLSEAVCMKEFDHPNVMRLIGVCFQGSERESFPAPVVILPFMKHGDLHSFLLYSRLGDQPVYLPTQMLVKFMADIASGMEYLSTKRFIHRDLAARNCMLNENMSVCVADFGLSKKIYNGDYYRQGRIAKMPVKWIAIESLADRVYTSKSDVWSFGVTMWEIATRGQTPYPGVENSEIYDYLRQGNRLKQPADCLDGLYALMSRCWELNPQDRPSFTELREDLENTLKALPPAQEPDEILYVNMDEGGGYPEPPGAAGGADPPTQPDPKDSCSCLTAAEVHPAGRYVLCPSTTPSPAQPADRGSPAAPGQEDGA
As to the kind of experiment: Inhibition of human Axl using KKSRGDYMTMQIG as substrate incubated for 40 mins in the presence of [gamma33P]ATP by scintillation counting analysis.

Data set [16] has as its target Aurora kinase B (Homo sapiens, UniProt Q96GD4). As to the kind of experiment: Inhibition of human Aurora B using AKRRRLSSLRA as substrate incubated for 40 mins in the presence of [gamma33P]ATP by scintillation counting analysis. Put shortly:
(§1)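 Human kinase, radiometric: incubated in 8 mM MOPS pH 7.0, 0.2 mM EDTA, 10 mM magnesium acetate with [γ-33P]-ATP; started by Mg/ATP mix, 40 min at room temperature, stopped with phosphoric acid to 0.5%. Spotted on P30 filtermat, washed 4×4 min in 0.425% phosphoric acid and once in methanol, dried, scintillation counted.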

The target in data set [17] is Tyrosine-protein kinase JAK2 (Homo sapiens, UniProt O60674). As to the kind of experiment: Inhibition of human JAK2 using KTFCGTPEYLAPEVRREPRILSEEEQEMFRDFDYIADWC as substrate incubated for 40 mins in the presence of [gamma33P]ATP by scintillation counting analysis. Put shortly:
as §1

In data set [18] the target is ALK tyrosine kinase receptor (Homo sapiens, UniProt Q9UM73). As to the kind of experiment: Inhibition of human ALK using KKKSPGEYVNIEFG as substrate incubated for 40 mins in the presence of [gamma33P]ATP by scintillation counting analysis. The method in brief: as §1
Chain of ALK tyrosine kinase receptor (Q9UM73 whole entry): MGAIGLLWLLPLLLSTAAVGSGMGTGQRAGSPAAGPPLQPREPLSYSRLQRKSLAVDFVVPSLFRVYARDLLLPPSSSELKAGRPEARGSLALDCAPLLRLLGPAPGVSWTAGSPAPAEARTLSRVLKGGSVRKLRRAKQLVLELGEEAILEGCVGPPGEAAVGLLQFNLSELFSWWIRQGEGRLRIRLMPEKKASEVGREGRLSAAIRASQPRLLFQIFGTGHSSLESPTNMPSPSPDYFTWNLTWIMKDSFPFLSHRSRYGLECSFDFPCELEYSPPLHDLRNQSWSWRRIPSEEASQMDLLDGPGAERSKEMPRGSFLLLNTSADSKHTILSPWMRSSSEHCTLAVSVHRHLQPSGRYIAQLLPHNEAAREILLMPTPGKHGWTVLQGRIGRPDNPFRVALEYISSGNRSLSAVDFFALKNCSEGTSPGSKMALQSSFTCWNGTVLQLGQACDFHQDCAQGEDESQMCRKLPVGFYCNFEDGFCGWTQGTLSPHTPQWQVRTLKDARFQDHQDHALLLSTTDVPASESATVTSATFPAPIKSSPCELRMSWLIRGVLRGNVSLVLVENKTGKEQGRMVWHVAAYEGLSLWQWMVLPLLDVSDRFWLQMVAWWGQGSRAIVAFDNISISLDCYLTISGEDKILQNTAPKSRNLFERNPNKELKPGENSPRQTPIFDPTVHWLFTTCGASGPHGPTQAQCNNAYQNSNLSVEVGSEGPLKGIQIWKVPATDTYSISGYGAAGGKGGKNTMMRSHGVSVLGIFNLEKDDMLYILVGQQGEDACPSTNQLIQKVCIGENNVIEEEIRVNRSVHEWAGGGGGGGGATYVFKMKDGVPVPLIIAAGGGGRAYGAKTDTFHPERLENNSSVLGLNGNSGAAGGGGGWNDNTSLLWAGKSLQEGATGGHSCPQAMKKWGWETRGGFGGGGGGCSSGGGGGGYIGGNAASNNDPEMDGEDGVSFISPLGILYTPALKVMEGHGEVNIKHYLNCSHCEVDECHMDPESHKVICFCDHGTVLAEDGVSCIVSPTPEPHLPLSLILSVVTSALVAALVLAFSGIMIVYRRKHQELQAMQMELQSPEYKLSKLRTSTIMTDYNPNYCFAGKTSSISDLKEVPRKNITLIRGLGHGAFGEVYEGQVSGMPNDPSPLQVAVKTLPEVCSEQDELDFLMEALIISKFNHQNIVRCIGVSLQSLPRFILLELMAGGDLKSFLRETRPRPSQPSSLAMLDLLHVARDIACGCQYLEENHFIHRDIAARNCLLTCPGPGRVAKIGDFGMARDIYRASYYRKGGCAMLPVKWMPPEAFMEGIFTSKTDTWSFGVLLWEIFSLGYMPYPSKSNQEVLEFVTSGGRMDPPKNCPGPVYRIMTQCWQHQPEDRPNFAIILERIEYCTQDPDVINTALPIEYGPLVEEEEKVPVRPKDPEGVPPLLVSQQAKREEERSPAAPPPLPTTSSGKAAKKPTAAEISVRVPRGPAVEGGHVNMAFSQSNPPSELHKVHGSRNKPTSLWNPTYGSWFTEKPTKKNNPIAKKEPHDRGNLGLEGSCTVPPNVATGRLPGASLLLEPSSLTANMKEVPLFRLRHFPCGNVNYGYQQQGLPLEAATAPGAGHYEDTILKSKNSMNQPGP

Chain of Tyrosine-protein kinase JAK2 (O60674 whole entry): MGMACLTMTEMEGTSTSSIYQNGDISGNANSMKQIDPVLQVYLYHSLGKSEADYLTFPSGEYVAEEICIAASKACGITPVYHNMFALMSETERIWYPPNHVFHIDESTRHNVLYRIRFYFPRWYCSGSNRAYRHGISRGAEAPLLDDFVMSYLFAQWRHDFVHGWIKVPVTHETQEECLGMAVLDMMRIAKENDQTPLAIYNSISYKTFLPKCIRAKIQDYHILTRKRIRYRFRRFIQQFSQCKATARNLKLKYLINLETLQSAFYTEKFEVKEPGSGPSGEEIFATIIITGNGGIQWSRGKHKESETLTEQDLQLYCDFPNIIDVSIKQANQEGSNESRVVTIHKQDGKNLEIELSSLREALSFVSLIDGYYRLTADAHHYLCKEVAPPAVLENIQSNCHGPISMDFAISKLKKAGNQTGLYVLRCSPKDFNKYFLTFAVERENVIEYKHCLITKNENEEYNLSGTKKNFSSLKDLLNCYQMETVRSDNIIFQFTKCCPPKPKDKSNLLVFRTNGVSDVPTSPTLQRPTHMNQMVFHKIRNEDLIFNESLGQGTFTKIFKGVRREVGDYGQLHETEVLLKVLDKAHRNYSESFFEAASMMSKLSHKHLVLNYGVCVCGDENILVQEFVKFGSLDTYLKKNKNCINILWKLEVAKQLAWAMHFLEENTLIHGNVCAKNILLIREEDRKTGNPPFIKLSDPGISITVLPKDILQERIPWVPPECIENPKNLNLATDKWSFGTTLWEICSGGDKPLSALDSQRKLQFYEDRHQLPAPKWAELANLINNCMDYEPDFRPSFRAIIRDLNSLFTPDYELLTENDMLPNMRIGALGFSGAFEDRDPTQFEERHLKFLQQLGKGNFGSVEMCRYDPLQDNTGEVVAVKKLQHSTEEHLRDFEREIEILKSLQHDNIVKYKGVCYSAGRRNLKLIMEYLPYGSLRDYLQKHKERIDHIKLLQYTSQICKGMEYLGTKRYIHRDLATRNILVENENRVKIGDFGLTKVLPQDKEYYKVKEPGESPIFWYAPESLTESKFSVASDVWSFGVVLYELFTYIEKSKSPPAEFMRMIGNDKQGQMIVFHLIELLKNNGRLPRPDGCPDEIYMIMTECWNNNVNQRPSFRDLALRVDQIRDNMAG
Chain of Aurora kinase B (Q96GD4 whole entry): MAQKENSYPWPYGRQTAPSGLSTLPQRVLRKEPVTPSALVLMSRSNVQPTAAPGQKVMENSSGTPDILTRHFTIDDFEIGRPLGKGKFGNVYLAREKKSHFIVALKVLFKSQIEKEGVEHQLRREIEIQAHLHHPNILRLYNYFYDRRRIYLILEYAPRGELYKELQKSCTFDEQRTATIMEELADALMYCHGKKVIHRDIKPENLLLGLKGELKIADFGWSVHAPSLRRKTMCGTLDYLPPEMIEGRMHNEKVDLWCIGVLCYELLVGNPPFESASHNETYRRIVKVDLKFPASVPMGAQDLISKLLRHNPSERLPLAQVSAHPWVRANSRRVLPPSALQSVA

Take `CC(=O)N1CCN(c2ccc(Nc3ncc(Cl)c(Nc4ccccc4-c4ncn(C(C)C)n4)n3)cc2)CC1`: the half-life in [1] is 156 min; in [4], 153 min; in [9] it was 79.2 min; in data set [14], 89.4 min. Further, the CLint scaled in data set [2] amounted to 11.2 mL/min/kg; in data set [3], 7.2 mL/min/kg; in data set [5] it was 16.2 mL/min/kg; in [6], 12.5 mL/min/kg. Further, the AUClast in [7] turned out to be 661 ng·h/mL; in data set [11] it was 497 ng·h/mL. In addition, the figures for the Cmax in data set [8] and in data set [12] were 169 ng/mL and 337 ng/mL, respectively. In data set [10], this molecule had a bioavailability of 26.6%. In data set [13], the clearance was determined as 32.5 mL/min/kg.

For the molecule `CN1CCC(N(C)c2ccc(Nc3ncc(Cl)c(Nc4ccccc4-c4ncn(C)n4)n3)cc2)CC1`, the half-life turned out to be 74.2 min in data set [1] and 15.4 min in data set [4]. Besides, the CLint scaled in [2] was 23.4 mL/min/kg; in data set [3] it was 11 mL/min/kg; in data set [5], 162 mL/min/kg; in data set [6], 41.2 mL/min/kg.

With `Cc1nc(-c2ccccc2Nc2nc(Nc3ccc(CN4CCN(C)CC4)cc3)ncc2Cl)n[nH]1`, the IC50 came to 11 nM in data set [15], 4 nM in data set [16], 130 nM in [17] and 500 nM in data set [18].

Regarding `CN1CCc2ccc(Nc3ncc(Cl)c(Nc4ccccc4S(=O)(=O)N(C)C)n3)cc2C1`, the IC50 in [15] was 14 nM. The half-life in [1] and in [4] was 2.4 min each time. The CLint scaled was 720 mL/min/kg in data set [2], 20.1 mL/min/kg in data set [3], 1040 mL/min/kg in data set [5] and 52.4 mL/min/kg in data set [6].

In the case of `CN1CC2CN(C(=O)c3ccc(Nc4ncc(Cl)c(Nc5ccccc5S(=O)(=O)N(C)C)n4)cc3)CC2C1` (stereo not drawn), the values for the half-life in data set [1] and in data set [4] were 4.4 min and 7.3 min, respectively. Moreover, the CLint scaled in data set [2] worked out at 393 mL/min/kg; in [3], 19.6 mL/min/kg; in [5], 339 mL/min/kg; in data set [6], 47.5 mL/min/kg.

In the case of `CN1CCN(Cc2ccc(Nc3ncc(Cl)c(Nc4ccccc4S(=O)(=O)N(C)C)n3)cc2)CC1` [DUBERMATINIB], the half-life in [1] is 2.7 min; in data set [4], 4.3 min; in data set [9], 176 min; in data set [14] it was 106 min. Further, the CLint scaled in [2] is 646 mL/min/kg; in data set [3], 20.1 mL/min/kg; in data set [5], 582 mL/min/kg; in data set [6], 50.4 mL/min/kg. In addition, the AUClast in data set [7] came out at 158 ng·h/mL; in data set [11] it was 187 ng·h/mL. Also, the figures for the Cmax in data set [8] and in data set [12] were 46.8 ng/mL and 89.8 ng/mL, respectively. In data set [10], this molecule showed a bioavailability of 21.5%. In addition, the clearance in data set [13] was 82.8 mL/min/kg.

With `CC(=O)N1CCc2ccc(Nc3ncc(Cl)c(Nc4ccccc4S(=O)(=O)N(C)C)n3)cc2C1`, the half-life turned out to be 1.82 min in data set [1] and 2.3 min in data set [4]. The CLint scaled in [2] turned out to be 953 mL/min/kg; in data set [3] it was 20.3 mL/min/kg; in [5], 1090 mL/min/kg; in data set [6], 52.5 mL/min/kg.

Consider `CN1CCC(Oc2ccc(Nc3ncc(Cl)c(Nc4ccccc4-c4nnn(C)n4)n3)cc2)CC1`, for which the half-life in [1] was found to be 36.2 min; in data set [4], 6.4 min. Besides, the CLint scaled was 48 mL/min/kg in data set [2], 14.5 mL/min/kg in [3], 389 mL/min/kg in data set [5] and 48.3 mL/min/kg in data set [6].
